Data from ChEMBL document CHEMBL4339184, “Discovery of deshydroxy bicalutamide derivatives as androgen receptor antagonists” (Eur J Med Chem, 2019).

Assays:
LNCaP [1] = assay: Antiproliferative activity against human LNCAP cells assessed as reduction in cell viability after 96 hrs by MTT assay; format: functional, cell-based
Summary of the method: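 LNCaP cells in RPMI-1640 with 10% FCS, penicillin/streptomycin, 37°C, 5% CO2; seeded 4000 cells/well, adhered overnight. Medium replaced with fresh medium carrying nine half-log concentrations up to 100 μM (DMSO 1:100) or DMSO control, triplicate, 96 h. MTT, formazan dissolved in acidified isopropanol, A540; viability vs DMSO; absolute IC50 by non-linear regression, mean of three independent experiments.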

VCaP = assay: Antiproliferative activity against human VCaP cells assessed as reduction in cell viability after 96 hrs by MTS assay; format: functional, cell-based
Summary of the method: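 VCaP cells in DMEM with 10% FCS, exposed for 96 h in triplicate to nine concentrations from 0.1 to 100 μM or DMSO. Because adherence is poor, only half the medium was exchanged for medium carrying compound at a 1:50 dilution. Viability by MTS, absorbance at 490 nm after 1 and 2 h, normalised to DMSO; IC50 from triplicate means.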

PC-3 = assay: Antiproliferative activity against human PC3 cells assessed as reduction in cell viability after 96 hrs by MTT assay; format: functional, cell-based; settings: PC-3, 96 h
Summary of the method: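 PC3 cells grown in DMEM with 10% FCS, seeded at 4000 cells/well, adhered overnight, then medium replaced with medium containing nine concentrations from 0.1 to 100 μM (1:100 dilution of DMSO stocks) or DMSO control, in triplicate, for 96 h. MTT read-out: formazan dissolved in acidified isopropanol, absorbance at 540 nm; viability normalised to DMSO; IC50 from triplicate means.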

LNCaP [2] = assay: Potency index, ratio of IC50 for enzalutamide to IC50 for test compound for antiproliferative activity against human LNCAP cells incubated for 96 hrs by MTT assay; format: functional
[3] = target: T1, Androgen receptor (Homo sapiens) (UniProt P10275); assay: Antagonist activity at androgen receptor in human LNCAP cells assessed as reduction in PSA expression after 24 hrs by qPCR analysis; format: cell-based
T1 sequence (whole entry): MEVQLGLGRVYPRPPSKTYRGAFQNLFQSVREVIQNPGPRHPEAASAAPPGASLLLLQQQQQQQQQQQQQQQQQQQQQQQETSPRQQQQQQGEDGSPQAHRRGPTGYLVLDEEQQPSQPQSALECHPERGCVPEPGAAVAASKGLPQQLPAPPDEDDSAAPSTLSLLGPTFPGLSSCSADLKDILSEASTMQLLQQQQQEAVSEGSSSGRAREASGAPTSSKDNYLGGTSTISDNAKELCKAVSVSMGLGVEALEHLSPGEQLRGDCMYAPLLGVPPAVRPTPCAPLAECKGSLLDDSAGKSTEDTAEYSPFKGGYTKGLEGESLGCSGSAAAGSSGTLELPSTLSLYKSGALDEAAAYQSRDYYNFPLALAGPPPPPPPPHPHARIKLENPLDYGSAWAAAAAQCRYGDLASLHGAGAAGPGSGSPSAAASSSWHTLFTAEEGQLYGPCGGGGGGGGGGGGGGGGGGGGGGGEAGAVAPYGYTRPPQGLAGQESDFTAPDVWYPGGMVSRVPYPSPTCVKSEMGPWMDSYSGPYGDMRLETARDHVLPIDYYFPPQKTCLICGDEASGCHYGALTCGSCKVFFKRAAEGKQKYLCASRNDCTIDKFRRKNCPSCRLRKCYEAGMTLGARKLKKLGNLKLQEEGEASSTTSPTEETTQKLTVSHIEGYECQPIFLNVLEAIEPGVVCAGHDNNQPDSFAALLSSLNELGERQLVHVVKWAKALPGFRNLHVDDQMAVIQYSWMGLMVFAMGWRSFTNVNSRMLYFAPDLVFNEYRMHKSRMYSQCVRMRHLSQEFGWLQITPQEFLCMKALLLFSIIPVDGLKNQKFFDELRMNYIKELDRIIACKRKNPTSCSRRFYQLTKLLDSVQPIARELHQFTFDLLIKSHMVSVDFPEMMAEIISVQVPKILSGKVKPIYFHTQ
Summary of the method: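 LNCaP cells seeded in 6-well plates in RPMI and allowed 24 h to adhere, then exposed to 5, 10, 50 and 100 μM for 24 h; untreated and DMSO (1:100) wells as negative controls. RNA extracted with TRI-reagent, reverse-transcribed, qPCR run in triplicate for PSA with AR, GAPDH, RPL19 and β-actin as housekeeping genes; relative expression by ΔΔCT.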

LNCaP [4] = assay: Potency index, ratio of IC50 for bicalutamide to IC50 for test compound for antiproliferative activity against human LNCAP cells incubated for 96 hrs by MTT assay; format: functional

## CC(CS(=O)(=O)c1cc(C(F)(F)F)cc(C(F)(F)F)c1)C(=O)Nc1ccc(C#N)cc1C(F)(F)F (racemic)
LNCaP [1]
  IC50: 9.56 µM

## CC(CSc1ccc(F)cc1)C(=O)Nc1ccc([N+](=O)[O-])cc1C(F)(F)F (racemic)
LNCaP [1]
  IC50: 43.2 µM

## CC(CSc1ccc(C(F)(F)F)cc1)C(=O)Nc1ccc([N+](=O)[O-])c(C(F)(F)F)c1 (racemic)
LNCaP [1]
  IC50: 4.41 µM

## CC(CSc1cc(C(F)(F)F)cc(C(F)(F)F)c1)C(=O)Nc1ccc([N+](=O)[O-])cc1C(F)(F)F (racemic)
LNCaP [1]
  IC50: 43.7 µM

## CC(CSc1cccc(OC(F)(F)F)c1)C(=O)Nc1ccc(C#N)c(C(F)(F)F)c1 (racemic)
LNCaP [1]
  IC50: 115 µM

## CC(CS(=O)(=O)c1ccc(C(F)(F)F)cc1)C(=O)Nc1ccc([N+](=O)[O-])c(C(F)(F)F)c1 (racemic)
LNCaP [1]
  IC50: 3.31 µM

## CC(CSc1ccc(C(F)(F)F)cc1)C(=O)Nc1ccc([N+](=O)[O-])cc1C(F)(F)F (racemic)
LNCaP [1]
  IC50: 54.3 µM

## CC(CS(=O)(=O)c1cc(C(F)(F)F)cc(C(F)(F)F)c1)C(=O)Nc1ccc([N+](=O)[O-])cc1C(F)(F)F (racemic)
LNCaP [1]
  IC50: 3.08 µM

## CC(CS(=O)(=O)c1cccc(OC(F)(F)F)c1)C(=O)Nc1ccc(C#N)c(C(F)(F)F)c1 (racemic)
LNCaP [1]
  IC50: 13.2 µM

## CNC(=O)c1ccc(N2C(=S)N(c3ccc(C#N)c(C(F)(F)F)c3)C(=O)C2(C)C)cc1F [ENZALUTAMIDE]
VCaP
  IC50: 3.66 µM
LNCaP [1]
  IC50: 1.31 µM
PC-3
  IC50: 15.1 µM

## CC(CSc1ccc(F)cc1)C(=O)Nc1ccc(C#N)c(C(F)(F)F)c1 (racemic)
LNCaP [1]
  IC50: 8.69 µM

## CC(CS(=O)(=O)c1ccc(C(F)(F)F)cc1)C(=O)Nc1ccc(C#N)cc1C(F)(F)F (racemic)
LNCaP [1]
  IC50: 28.8 µM

## CC(CS(=O)(=O)c1ccc(C(F)(F)F)cc1)C(=O)Nc1ccc(C#N)c(C(F)(F)F)c1 (racemic)
LNCaP [1]
  IC50: 58 µM

## CC(CSc1ccc(F)cc1)C(=O)Nc1ccc([N+](=O)[O-])c(C(F)(F)F)c1 (racemic)
LNCaP [1]
  IC50: 27.2 µM

## CC(CSc1cc(C(F)(F)F)cc(C(F)(F)F)c1)(Sc1cc(C(F)(F)F)cc(C(F)(F)F)c1)C(=O)Nc1ccc([N+](=O)[O-])cc1C(F)(F)F (racemic)
VCaP
  IC50: 0.18 µM
LNCaP [1]
  IC50: 0.43 µM
LNCaP [2]
  Ratio IC50: >3
[3]
  inhibition: Dose-dependent effect
LNCaP [4]
  Ratio IC50: >40
PC-3
  IC50: 0.91 µM

## C[C@](O)(CS(=O)(=O)c1ccc(F)cc1)C(=O)Nc1ccc(C#N)c(C(F)(F)F)c1 [(R)-BICALUTAMIDE]
VCaP
  IC50: 5.96 µM
LNCaP [1]
  IC50: 20.4 µM
PC-3
  IC50: 92.6 µM

## CC(CSc1cc(C(F)(F)F)cc(C(F)(F)F)c1)C(=O)Nc1ccc(C#N)cc1C(F)(F)F (racemic)
LNCaP [1]
  IC50: 4.57 µM

## CC(CS(=O)(=O)c1cc(C(F)(F)F)cc(C(F)(F)F)c1)C(=O)Nc1ccc(C#N)c(C(F)(F)F)c1 (racemic)
LNCaP [1]
  IC50: 6.16 µM

## CC(CS(=O)(=O)c1ccc(F)cc1)C(=O)Nc1ccc([N+](=O)[O-])cc1C(F)(F)F (racemic)
LNCaP [1]
  IC50: 4.05 µM

## CC(CS(=O)(=O)c1ccc(F)cc1)C(=O)Nc1ccc([N+](=O)[O-])c(C(F)(F)F)c1 (racemic)
VCaP
  IC50: 8.21 µM
LNCaP [1]
  IC50: 2.67 µM
[3]
  inhibition: Dose-dependent effect
PC-3
  IC50: 112 µM

## CC(CS(=O)(=O)c1ccc(F)cc1)C(=O)Nc1ccc(C#N)c(C(F)(F)F)c1 (racemic)
LNCaP [1]
  IC50: 115 µM

## CC(CS(=O)(=O)c1cc(C(F)(F)F)cc(C(F)(F)F)c1)C(=O)Nc1ccc([N+](=O)[O-])c(C(F)(F)F)c1 (racemic)
LNCaP [1]
  IC50: 12.2 µM

## CC(CS(=O)(=O)c1ccc(C(F)(F)F)cc1)C(=O)Nc1ccc([N+](=O)[O-])cc1C(F)(F)F (racemic)
LNCaP [1]
  IC50: 26.3 µM

## CC(CSc1ccc(C(F)(F)F)cc1)(Sc1ccc(C(F)(F)F)cc1)C(=O)Nc1ccc(C#N)c(C(F)(F)F)c1 (racemic)
VCaP
  IC50: 0.13 µM
LNCaP [1]
  IC50: 1.68 µM
[3]
  inhibition: Dose-dependent effect
PC-3
  IC50: 5.45 µM
